From publication PMC6737205 (International Journal of Nanomedicine, 2019)

Tests used:
Design in all cases: species or system mouse
Conditions in all cases: S180 mice, oral, RGDV-gemcitabine 8.4 μmol/kg/day, gemcitabine 84 μmol/kg/day, every 3 days for 12 days, n=12
In vivo serum Cr assay = test: In vivo serum Cr assay
How it was run: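 Creatinine was measured with an enzymatic kit on serum from S180 tumour-bearing mice, with blood spun at 1000 rpm, 4°C, 10 mins. Serum plus enzyme solution A was incubated at 37°C for 5 mins and read at 546 nm (A1). After a further 30 mins at 37°C, enzyme solution B was added, incubated 5 mins, and read again at 546 nm (A2). Cr was calculated from the two readings.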

In vivo serum BUN assay = test: In vivo serum BUN assay
How it was run: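 BUN was measured by a kit immunoassay on serum from S180 tumour-bearing mice, with blood spun at 3000 rpm, 4°C, 10 mins. Serum was incubated with anti-BUN antibody and streptavidin-HRP at 37°C for 60 mins, then washed 5 times. Chromogen was added at 37°C for 15 mins in the dark, then stop solution. Read at 450 nm within 15 mins; BUN from a standard curve.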

[1] = In vivo serum AST/GOT assay
[2] = In vivo serum ALT/GPT assay
How it was run: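 Serum came from male ICR mice bearing subcutaneous S180 tumours (1×10^7 cells, right armpit). Blood was taken 3 hrs after the last oral dose, with saline 10 mL/kg/day as vehicle, and spun at 1000 rpm, 4°C, 10 mins. Serum was incubated with kit matrix at 37°C for 30 mins, then dinitrophenylhydrazine at 37°C for 20 mins, then 0.4 M NaOH. Read at 510 nm; ALT from a standard curve.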

With `Nc1ccn([C@@H]2O[C@H](CO)[C@@H](O)C2(F)F)c(=O)n1` [gemcitabine] the “serum Cr compared with NS-treated mice” value (In vivo serum Cr assay) was “significantly higher than those of NS-treated mice”, the “serum BUN compared with NS-treated mice” value (In vivo serum BUN assay) was “significantly higher than those of NS-treated mice” and the “serum AST/GOT compared with NS-treated mice” value [1] was “significantly higher than those of NS-treated mice”. The “serum ALT/GPT compared with NS-treated mice” value [2] was “significantly higher than those of NS-treated mice”.
